In ChEMBL document CHEMBL4513216, “Probing the Open Global Health Chemical Diversity Library for Multistage-Active Starting Points for Next-Generation Antimalarials” (ACS Infect Dis, 2020):

Experiment: Toxicity liver stage against HepG2, at 10uM
Assay type: cell-based
Design: test concentration 10 uM, cell line HepG2-A16-CD81EGFP
Settings: human, HepG2-A16-CD81EGFP cells; read-out: INHIBITION
Summary of the method: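 Uninfected HepG2-A16-CD81EGFP cells, 3 × 10^3 per well, 1536-well, plated on prespotted compound at 10 μM final, parasite-free screening media added to match infected plates; puromycin 10 μM positive, DMSO 0.5% negative; run in parallel with 48 h PbLuc assay at 37 °C, 5% CO2; viability by CellTiter-Glo luminescence, normalized to controls.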
With COc1ccc2nc(CCNC(=O)c3cc(CC(C)C)no3)[nH]c2c1 the cytotoxicity at 10 µM was 0.808%. Compound CCn1cnnc1CNC(=O)N(C)C(C)c1cccs1 (configuration not stated) has a cytotoxicity at 10 µM of -15.9%. Cc1nc(C)c(C(C)NCc2c(C(C)C)nn(C)c2N(C)C)s1 (configuration not stated) showed a cytotoxicity at 10 µM of -8.53%. With CC(=O)c1cccc(NC(=O)CN2CCCCC2C(=O)N2CCCC2)c1 (configuration not stated) the cytotoxicity at 10 µM was -8.82%. Cc1cc(C)n(C2CCCN(C(=O)CCOc3ccccc3F)C2)n1 (configuration not stated) showed a cytotoxicity at 10 µM of -6.19%. Compound CC(C)(C)c1nc(CN(Cc2ccccc2F)C2CCCCC2)no1 has a cytotoxicity at 10 µM of -2.65%. COc1ccc(-n2cnnc2SCC(=O)NC(C)C)cn1 gave a cytotoxicity at 10 µM of 14%. Cc1cnc(CN2CCCC(c3nc4ccccc4n3C(C)C)C2)o1 (configuration not stated) gave a cytotoxicity at 10 µM of -8.14%. Work on CC(C)c1cc(NC(CCO)c2ccccc2)n2nccc2n1 (configuration not stated) yielded a cytotoxicity at 10 µM of -45.4%. Work on Cc1noc(-c2ccnc(Oc3cccc(CN4CCCC4)c3F)c2)n1 yielded a cytotoxicity at 10 µM of -7.07%. Compound Cc1noc(-c2ccc(N(C)Cc3nccs3)nc2)n1 has a cytotoxicity at 10 µM of 9%. CC(C)CN(Cc1ccccn1)Cc1ccccc1C(=O)O showed a cytotoxicity at 10 µM of 2.51%. c1ccc(CN2CCOC3(CCCN(c4nccs4)C3)C2)cc1 (configuration not stated) showed a cytotoxicity at 10 µM of 13.7%. Cc1noc(C)c1-c1ccc(C2CCCN2C(=O)Cn2ccnc2)nc1 (configuration not stated) gave a cytotoxicity at 10 µM of -10.2%. COc1ccc(C(C(=O)O)N2CCC(O)(c3cccnc3)CC2)cc1Cl (configuration not stated) showed a cytotoxicity at 10 µM of 4.57%. In the case of CCSc1nc(N)c(NC(=O)c2ccc(C)cc2)c(=O)[nH]1, the cytotoxicity at 10 µM is reported as -57.3%. For Cc1nc(CN2CCCC(N(C)Cc3nnc(C4CC4)o3)C2)no1 (configuration not stated), the cytotoxicity at 10 µM was -24.2%. Cc1c(C(=O)NCCN2C(=O)CCC2=O)sc2ccc(F)cc12 gave a cytotoxicity at 10 µM of 2.11%. Compound Cc1ccc(CN(C)c2cc(N3CCCC3CO)ncn2)s1 (configuration not stated) has a cytotoxicity at 10 µM of 5.6%. Cc1ncsc1CN1CCOC(C)(C(=O)N2CCOCC2)C1 (configuration not stated) gave a cytotoxicity at 10 µM of -1.95%. Work on CS(=O)(=O)N1CCN(CC(O)COc2ccc(Cl)cc2)CC1 (configuration not stated) yielded a cytotoxicity at 10 µM of -38.6%. Compound NC(=O)c1cccc(CS(=O)(=O)CC(O)Cn2cccn2)c1 (configuration not stated) has a cytotoxicity at 10 µM of -2.45%. CCCNC(=O)c1sc(Nc2ccc(Cl)cn2)nc1C gave a cytotoxicity at 10 µM of -15.2%. Work on Cc1cc(F)ccc1NCC(=O)NCC(F)(F)F yielded a cytotoxicity at 10 µM of -2.56%. With COc1nccnc1N1CCN(Cc2ccc3c(c2)OCO3)C(=O)C1 the cytotoxicity at 10 µM was -1.65%. In the case of Cc1cnc(N2CCCC(O)C2)nc1-c1ccnn1C (configuration not stated), the cytotoxicity at 10 µM is reported as -0.271%. Compound Cc1ccc(CN2CC[C@H]3[C@H](CC(Cn4cccn4)N3C)C2)s1 (some centres not stated) has a cytotoxicity at 10 µM of 6.66%. For N#Cc1cccc(S(=O)(=O)N2CC(CC(=O)O)c3ccccc32)c1 (configuration not stated), the cytotoxicity at 10 µM was -1.11%. In the case of CN(Cc1cnn(C)c1)C(=O)CCC(=O)c1ccc2c(c1)OCCO2, the cytotoxicity at 10 µM is reported as -1.14%. CCc1noc(C(C)N2CCc3c(ncn3C3CC3)C2)n1 (configuration not stated) gave a cytotoxicity at 10 µM of 4.36%. Cc1cc(F)ccc1S(=O)(=O)N1CCN(C)Cc2ccccc21 gave a cytotoxicity at 10 µM of 4.06%. For O=C(c1ccc[nH]1)N1CCOCC2(CCN(C3CCOCC3)C2)C1 (configuration not stated), the cytotoxicity at 10 µM was 10.7%. With CCO[C@@H]1CC[C@H]2[C@H]1OCCN2Cc1ccoc1 the cytotoxicity at 10 µM was -96.9%. O=C1CCC2(CCN(Cc3nccs3)CC2)CN1CCCO showed a cytotoxicity at 10 µM of -7.56%. O=C(NCCOc1ccccc1)Nc1cc(C(F)(F)F)c[nH]c1=O showed a cytotoxicity at 10 µM of -11.9%. CCCc1cc(N2CCC(NC3CCOCC3)CC2)nc(C)n1 showed a cytotoxicity at 10 µM of 5.27%. With COc1cccc(-c2cc(NCCN(C)C)nc3[nH]ccc23)n1 the cytotoxicity at 10 µM was -3.97%. With Cc1ccc(C(=O)N2CCn3cnc(COCC4CC4)c3C2)cn1 the cytotoxicity at 10 µM was 4.03%. With COc1ncc(CN2CCOC(C)(C(=O)N3CCOCC3)C2)cn1 (configuration not stated) the cytotoxicity at 10 µM was -9.49%. In the case of CC1c2ncc(Cn3cccn3)n2CCN1S(C)(=O)=O (configuration not stated), the cytotoxicity at 10 µM is reported as -99.2%. CN(C)C(=O)CN1CCCC2(CCN(c3ccc(C#N)cn3)C2)C1 (configuration not stated) showed a cytotoxicity at 10 µM of 4.01%. CS(=O)(=O)NCc1cc(-c2cc(F)cc(F)c2)nc(N2CC[C@H](O)C2)n1 gave a cytotoxicity at 10 µM of -9.58%. Compound CS(=O)(=O)N1CC[C@]2(C[C@@H](Oc3ccccn3)CO2)C1 has a cytotoxicity at 10 µM of -144%. Compound O=C(NCCC1=CCCCC1)c1[nH]nc2c1CCCC2 has a cytotoxicity at 10 µM of -80.4%. Compound O=C(c1ccccc1F)N1CCN(c2ccc(-n3cccn3)nn2)CC1 has a cytotoxicity at 10 µM of -18.3%. Work on O=C(O)C1c2nc[nH]c2CCN1Cc1cc(-c2ccccc2)no1 (configuration not stated) yielded a cytotoxicity at 10 µM of -11.4%. For COCCn1c2c(ccc1=O)CC(NS(C)(=O)=O)CC2 (configuration not stated), the cytotoxicity at 10 µM was 8.8%. Cc1ccc(CN(Cc2[nH]cnc2C)C2CC(C)(C)NC(C)(C)C2)o1 gave a cytotoxicity at 10 µM of -3.3%. CN(CC(=O)NCC(F)(F)F)Cc1nc2c(s1)CCCC2 showed a cytotoxicity at 10 µM of 19%. Compound CC(C)c1nn(C)c(N(C)C)c1CNCCC(=O)NC1CCCCC1 has a cytotoxicity at 10 µM of -2.89%. With CCn1c(C)nnc1CN(C)C1CCN(Cc2sc(C)nc2C)C1 (configuration not stated) the cytotoxicity at 10 µM was 6.47%. Compound CC(=O)c1ccc(CNC(=O)c2cc(C)nn2C)nc1C has a cytotoxicity at 10 µM of 6.21%. Work on Cc1nnsc1CN1C[C@@H]2CC[C@H]1CN(Cc1ccc(F)cc1)C2 yielded a cytotoxicity at 10 µM of -7.44%. Compound Cc1nnsc1C(=O)NCc1cccnc1N(C)Cc1ccccc1 has a cytotoxicity at 10 µM of -6.91%. Work on O=C(c1ccnc(-n2ccnc2)c1)N1CCCC(n2cccn2)C1 (configuration not stated) yielded a cytotoxicity at 10 µM of 1.21%. CS(=O)(=O)NCc1cn2c(n1)CN(C(=O)c1ccc[nH]1)CC2 gave a cytotoxicity at 10 µM of 5.69%. Compound O=C(Cn1c(=O)n(Cc2ccco2)c2ncccc21)NC1CCCC1 has a cytotoxicity at 10 µM of -3.05%. Cc1ccsc1C(=O)NCc1cccnc1N(C)CCc1ccccn1 gave a cytotoxicity at 10 µM of -0.678%. With COc1ccc(OC)c(NC(=O)CSc2ccc3nncn3n2)c1 the cytotoxicity at 10 µM was -14.2%. In the case of CN(C)c1ncnc2c1CCN(c1cccc(F)c1)CC2, the cytotoxicity at 10 µM is reported as 18.5%. CSc1nc(C2CC2)nc(C)c1C(=O)NCc1cc(C)on1 gave a cytotoxicity at 10 µM of -11.7%. In the case of Cc1ccoc1C(=O)NCCOc1ncc(Cl)cc1Cl, the cytotoxicity at 10 µM is reported as 3.02%. With CCN(CCCNCc1c(C)nn(C)c1N(C)C)S(C)(=O)=O the cytotoxicity at 10 µM was -6.89%. Compound O=C(NCCn1cccc1)C1CCN(C2CCCCC2)CC1 has a cytotoxicity at 10 µM of -0.467%. For FC(F)(F)Sc1ccc(NCc2nnc(C3CC3)o2)cc1, the cytotoxicity at 10 µM was 5.69%. CC(C)c1ccc(OCCC(=O)N(C)CC(=O)N(C)C)cc1 showed a cytotoxicity at 10 µM of 4.72%. Compound NC(=O)CC1CCN(S(=O)(=O)N2CCCC2c2ccco2)CC1 (configuration not stated) has a cytotoxicity at 10 µM of 3.82%. Cc1ccc(CN2CCCC2(C(N)=O)c2cnccn2)c(C)c1 (configuration not stated) gave a cytotoxicity at 10 µM of 4.11%. Work on CCN1CCN(C(=O)c2ccc3c(c2)NC(=O)CN3)[C@H]2CS(=O)(=O)C[C@H]21 yielded a cytotoxicity at 10 µM of -52.9%. Cc1ccccc1N1CCCN(C(=O)CCCS(N)(=O)=O)CC1 showed a cytotoxicity at 10 µM of -16%. O=C(c1n[nH]cc1Cl)N1CCOC(Cc2cccc(C(F)(F)F)c2)C1 (configuration not stated) showed a cytotoxicity at 10 µM of 4.19%. In the case of COCCN1CCC(CN(C)c2nc3c(s2)c(C)nn3C)CC1, the cytotoxicity at 10 µM is reported as 0.992%. With O=S(=O)(C1CC1)N1CC[C@H]2OCC[C@@]2(COc2ncccc2F)C1 the cytotoxicity at 10 µM was -150%. O=C(c1cc2ccccc2s1)N1CCC(C(=O)O)(n2cccn2)CC1 showed a cytotoxicity at 10 µM of 11.3%. Compound CC(C)O[C@H]1CN(C(=O)CCN2CCCCO2)C[C@@H]1O has a cytotoxicity at 10 µM of -7.12%. For COc1ccc(Cl)cc1CC(=O)N1CCN(CC(C)(C)O)CC1, the cytotoxicity at 10 µM was -4.21%. Work on OCCN(Cc1cccnc1)c1ccc(Br)cn1 yielded a cytotoxicity at 10 µM of 21.4%. Compound CCC(c1nc(CC(C)C)nn1-c1ccccn1)n1cccn1 (configuration not stated) has a cytotoxicity at 10 µM of -8.74%. Compound O=C(O)CC[C@@H]1CN(c2ccncc2)CC[C@@H]1N1CCOCC1 has a cytotoxicity at 10 µM of 0.0482%. Compound CCCC(=O)N1CCC(Cc2ccccc2-c2ccccc2)(C(N)=O)C1 (configuration not stated) has a cytotoxicity at 10 µM of -23.6%. For COC(=O)CN(C(=O)c1ccc(Cl)o1)c1cccc(F)c1, the cytotoxicity at 10 µM was 6.11%. Cc1ccc(-c2nc(CC(=O)NCC3CCOC3)cs2)o1 (configuration not stated) showed a cytotoxicity at 10 µM of -43%.
